Assay outcomes as filed in PubChem BioAssay.
Sampled rows, rich in hits. Any-hit rate of the full collection: about 3.5%.
MrgX1 PAM: positive allosteric modulators of MrgX1, primary screen, HEK293 cells, Fluo-4 calcium flux; actives 0.63% (n = 310,000); FDSS; hits give high values; B-score at 10 µM; AID 588675, 2011; Mas-related G-protein coupled receptor member X1 (Homo sapiens), Q96LB2;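 active = plate-corrected calcium response at least 3 library SD above typical, normal starting fluorescence, not activating the receptor alone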;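 also: compound read alongside a low EC10 to EC30 dose of BAM8-22 agonist; peak minus trough fluorescence over baseline measured at the second addition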
Target sequence (Q96LB2 whole entry, looked up): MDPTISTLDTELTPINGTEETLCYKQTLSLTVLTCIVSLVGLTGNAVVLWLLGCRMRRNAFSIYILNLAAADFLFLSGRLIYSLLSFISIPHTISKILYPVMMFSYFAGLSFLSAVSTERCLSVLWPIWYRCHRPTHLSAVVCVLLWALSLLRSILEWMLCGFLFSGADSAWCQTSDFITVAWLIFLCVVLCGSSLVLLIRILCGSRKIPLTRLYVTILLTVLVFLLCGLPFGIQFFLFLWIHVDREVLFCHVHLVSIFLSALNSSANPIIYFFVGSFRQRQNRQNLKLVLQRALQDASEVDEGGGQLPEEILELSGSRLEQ
RGS4 block: RGS4 inhibitors, primary screen, cell-based, HEK293 M3R inducible RGS4, calcium flux. Fluo-4 calcium flux; hits give high values; triggered by carbachol at its EC20. B-score at 10 µM. actives 0.45% (n = 310,000);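 active = B-score, a plate-corrected calcium signal, over three deviations above library mean, with baseline fluorescence within five deviations of library mean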;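 also: RGS4 expression induced by doxycycline in cells with stable M3 receptor; B-score is computed from the integrated fluorescence ratio over baseline after carbachol; higher B-score means a larger calcium signal and so more RGS4 inhibition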
Target sequence (P49798 whole entry, looked up): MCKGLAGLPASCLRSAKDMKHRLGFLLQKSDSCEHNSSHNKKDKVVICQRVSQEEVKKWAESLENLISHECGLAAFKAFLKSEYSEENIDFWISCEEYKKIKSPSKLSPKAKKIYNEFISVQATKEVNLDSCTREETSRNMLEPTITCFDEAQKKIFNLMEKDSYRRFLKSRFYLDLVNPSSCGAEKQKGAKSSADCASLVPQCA
RGS4 pot: RGS4 potentiators or activators, primary screen, cell-based, HEK293 M3R inducible RGS4, calcium flux; B-score at 10 µM; carbachol calcium flux Fluo4; hits give low values; actives 0.92% (n = 310,000);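 active = B-score of the integrated calcium signal more than 4 SD below the library mean, with starting fluorescence not abnormally high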;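 also: negative B-score means reduced calcium response which marks RGS4 activation or potentiation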
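System: HEK293 FlpIn-TREx cells, stable M3R, doxycycline-inducible RGS4. Timing: overnight RGS4 induction, 30 min dye load 37 °C, 20 min compound RT. Also added: carbachol, ECmax concentration. Measured by: Fluo4 fluorescence kinetic imaging of calcium. Evaluation: integrated calcium ratio converted to B score.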
MrgX1 antag: antagonists of human MrgX1 receptor, primary screen, HEK293 cells, Fluo-4 calcium flux; B-score at 10 µM; BAM8-22 antagonism; hits give low values; AID 588676, 2011; actives 1.3% (n = 310,000);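 active = calcium-response B-score plate-corrected more than 3 library SD below zero, starting fluorescence within 5 deviations, no agonist response on first addition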;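 also: peak minus trough fluorescence over baseline after final BAM8-22 challenge near maximal dose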
MrgX1 ag: agonists of human MrgX1 receptor, primary screen, HEK293 cells, Fluo-4 calcium flux. Mas-related G-protein coupled receptor member X1 (Homo sapiens), Q96LB2. Fluo-4 calcium fluorescence, agonist mode; hits give high values. B-score at 10 µM. actives 0.44% (n = 310,000). AID 588627, 2011;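 active = calcium response B-score plate-corrected fluorescence ratio at least 3 library SD, with starting fluorescence B-score inside 5 SD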
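Test system: HEK293 cells stably expressing human MrgX1 receptor; amount: 15,000 cells per well; doses: compound delivered in addition one of three; times: overnight plating before 1 h dye loading; detection: Fluo-4 NW calcium-flux fluorescence, kinetic read; read-out basis: B-scored fluorescence response ratio; controls: positive and negative controls per plate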
RGS4 activ val: reduced carbachol calcium response, RGS4-induced M3R cells, confirmation, RGS4 activator project, cell-based, HEK293 M3R/RGS4 inducible, calcium flux, duplicate; shares compounds with RGS4 pot; carbachol calcium flux Fluo4; inhibition, % at 10 µM; actives 89% (n = 1,100); AID 602282, 2012;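 active = inhibition above 3 SD of the buffer control wells, cut at about 41% in these data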;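 also: signal is the integrated peak-minus-minimum Fluo4 fluorescence over baseline ratio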
RGS4 act ctr: activity in cells without induced RGS4 expression; shares compounds with RGS4 pot; HEK293 M3R non-induced RGS4, Fluo4 calcium flux; after carbachol challenge at its EC90; inhibition, % at 10 µM; actives 82% (n = 1,100); AID 602283;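 active = inhibition exceeding 3 SD of buffer-only control wells, cut at about 26% in these data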;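 also: percent drop in integrated peak-minus-baseline over baseline Fluo4 ratio after carbachol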
The depositor's hits bear a star; i = inactive; . = no result given; ! = a repeat was not active.

SMILES	MrgX1 PAM	RGS4 block	RGS4 pot	MrgX1 antag	MrgX1 ag	RGS4 activ val	RGS4 act ctr
Nc1nc(Nc2cccc(F)c2)nc(NCCO)c1[N+](=O)[O-]	i	i	i	i	i	.	.
CSc1ccc(CN2CCC(Oc3ccc(C(=O)N4CCCC4)cc3)CC2)cc1	i	i	-8.5*	i	i	87*	39*
O=C(CCN1CCCCC1)c1ccccc1	i	i	i	i	i	.	.
Cc1nc(SCC(=O)N2CCN(c3ccccc3)CC2)c2oc3ccccc3c2n1	i	i	-9.3*	i	i	80*	0
Cc1nn(CC(=O)NCCc2ccc(Cl)cc2)c(=O)c2cccn12	i	i	i	i	i	.	.
Cc1ccc(/C=C2/C(=N)N3N=C(CC(=O)N4CCCC4)SC3=NC2=O)cc1	i	i	i	i	i	.	.
COc1ccc2c(C)cc(N3CCCCCC3)nc2c1	i	i	-11*	i	i	92*	75*
COc1ccc(CCC(C)NC2C3CC4CC(C3)CC2C4)cc1 (configuration not stated)	.	i	-8.8*	.	.	92*	87*
COc1ccc(-c2cc(-c3nnc(COC(=O)c4ccc(O)cc4)o3)c3ccccc3n2)cc1OC	i	i	-7.7*	i	i	62*	0
COCCN1Cc2cccc(C(=O)Nc3cccnc3)c2C1=O	i	.	.	i	i	.	.
COc1ccc2ccccc2c1/C=N\NC(=O)c1cccnc1	i	i	i	i	i	.	.
O=C1CCSc2ccc(Cl)cc2N1Cc1ccc(Cl)cc1	i	i	-10*	i	i	90*	86*
CC(C)(C#CC(O)(c1ccccc1)c1ccccc1)N1CCCC1	i	i	-8.9*	i	i	92*	87*
OCC1(Cc2ccccc2C(F)(F)F)CCN(Cc2ccc3c(c2)CCO3)CC1	i	i	-10*	i	i	55*	84*
Cc1cc2oc(=O)c(CC(=O)NCCCN(C)C)c(C)c2c2occ(C(C)(C)C)c12	i	i	-7.9*	i	i	90*	51*
Cc1ccc2cc(NC(=O)c3ccc(C(C)(C)C)cc3)ccc2n1	i	i	-8.2*	i	i	84*	81*
N=C1c2ccccc2CN1c1ccc(S(=O)(=O)N2CCCCC2)cc1	i	i	-8.8*	i	i	75*	36*
C/C(=N\NC(=O)C1(C)CC1(Br)Br)c1cccc(NC(=O)c2ccc(C)o2)c1 (configuration not stated)	7*	i	-12*	i	i	92*	81*
CN1CCN(CC(=O)N2c3ccccc3Sc3ccccc32)CC1	i	i	-11*	i	i	92*	76*
COc1ccc(C(CNc2ncnc3sc(C)c(C)c23)N(C)C)cc1 (configuration not stated)	i	i	i	i	i	.	.
Cc1cnc(NC(=O)C2=C(O)c3ccccc3S(=O)(=O)N2C)s1	i	i	-9.5*!	i	i	0	0
O=C(CSC1=NS(=O)(=O)c2cc(F)ccc2N1)Nc1cccc(F)c1	i	i	i	i	i	.	.
Cc1cccc[n+]1CC(=O)N1c2ccccc2Sc2ccccc21	i	i	-14*	i	i	92*	87*
CCOc1ccc(Br)cc1C1C(C(=O)OC)=C(N)Oc2cc(N(C)C)ccc21 (configuration not stated)	i	i	-9.2*	i	i	92*	69*
Cc1ccc(-n2c(SCC(=O)Nc3ccc(N4CCOCC4)cc3)nc3ccccc3c2=O)cc1	i	i	i	i	i	.	.
SMILES	MrgX1 PAM	RGS4 block	RGS4 pot	MrgX1 antag	MrgX1 ag	RGS4 activ val	RGS4 act ctr
N#C/C(=C\N1CCN(Cc2ccc3c(c2)OCO3)CC1)c1nc2ccccc2s1	i	i	i	i	i	.	.
CC(C)(C)c1cc(-c2csc(Nc3ccccc3)[n+]2Cc2ccc(C(=O)O)cc2)cc(C(C)(C)C)c1O	i	i	-11*	-9.5*	i	94*	97*
CC(=O)Nc1ccc2nc(NC(=O)COc3cccc(C)c3)sc2c1	i	i	i	i	i	.	.
Cc1ccc(C)c(N2CCN(C(=O)c3ccc(CS(=O)(=O)c4ccccc4C)o3)CC2)c1	i	i	-8.8*	i	i	88*	66*
O=C1N/C(=C/c2ccc(N3CCOCC3)o2)C(=O)N1c1ccccc1	i	.	.	i	i	.	.
FC(F)(F)c1nc(-c2cccs2)ncc1-c1nnnn1-c1ccc(Cl)cc1	i	i	-8.9*	i	i	92*	58*
CCN(CC)CCNC(C(=O)Nc1cccc(C(C)=O)c1)c1ccccc1 (configuration not stated)	i	i	-13*	-5*	i	90*	45*
COc1cc(NC(=O)COC(=O)c2cnccn2)c(C)cc1[N+](=O)[O-]	i	i	i	i	i	.	.
COc1ccccc1C(CNc1ncnc2sc(C)c(C)c12)N(C)C (configuration not stated)	i	i	-11*	i	i	80*	42*
CC(OC(=O)C1=Cc2ccccc2OC1)C(=O)NC(C)(C)C (configuration not stated)	i	i	i	i	i	.	.
CN(C)CCOC(C1CCCCC1)C1CCCCC1	i	i	-9.1*	i	i	90*	68*
O=C(NCCCN1CCOCC1)c1cc(-c2cccc(Br)c2)nc2ccccc12	i	i	i	i	i	.	.
CCCCn1c(N)c(N(CC)C(=O)c2ccc([N+](=O)[O-])c(C)c2)c(=O)[nH]c1=O	i	i	i	i	i	.	.
